# Measurements as given in the M2OR odorant receptor database.
# Biological target: T1, UniProt E9Q546
# T1 sequence (whole entry): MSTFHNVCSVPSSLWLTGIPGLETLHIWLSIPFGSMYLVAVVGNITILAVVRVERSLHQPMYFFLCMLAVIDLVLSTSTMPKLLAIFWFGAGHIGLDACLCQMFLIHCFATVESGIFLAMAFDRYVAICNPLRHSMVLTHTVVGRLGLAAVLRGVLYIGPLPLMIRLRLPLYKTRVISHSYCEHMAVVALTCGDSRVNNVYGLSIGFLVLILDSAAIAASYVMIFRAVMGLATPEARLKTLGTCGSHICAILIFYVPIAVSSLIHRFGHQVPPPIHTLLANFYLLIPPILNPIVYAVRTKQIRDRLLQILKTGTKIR
# Conditions: stereoisomer not certain
# In short: (§1)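 Transient luciferase assays in mammalian cell lines were common, though methods varied by source. The values come from published papers and their supplementary material, with extra details from the original authors when needed. Responsive refers to a measured signal the original authors judged statistically different from baseline, and non-responsive (inactive) to the remainder.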
# 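Also: active if original authors judged signal statistically different from baseline.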
row,SMILES,odorant receptor agonist call
1,C=C(CC)CCCC(C)(C)O,inactive
2,C=CC(C)=CCC=C(C)CCC=C(C)C,inactive
3,CC(=O)C=CC1=C(C)CCCC1(C)C,inactive
4,O=C(OCc1ccccc1)c1ccccc1O,inactive
5,CCc1ccccc1O,inactive
6,CC(C)=C1CCC(C)CC1=O (stereo unspecified),inactive
7,CC=CC(=O)C1=C(C)CCCC1(C)C,inactive
8,CNc1ccccc1C(=O)OC,inactive
9,C=CC(=C)CCC=C(C)C,inactive
10,CCCCCC(C=O)=Cc1ccccc1,inactive
11,OCC=Cc1ccccc1,inactive
12,CC(C)CS,inactive
13,C1CCOC1,inactive
14,Cc1ccc(OC(=O)C(C)C)cc1,inactive
15,OCCc1ccccc1,inactive
16,CC(=O)OCc1ccc2c(c1)OCO2,inactive
17,C=CC(=O)CCCCC,inactive

row,SMILES,odorant receptor agonist call
1,CCCCCCC=CC=O,inactive
2,O=C([O-])CCCCCCC(=O)[O-].[H+].[H+],inactive
3,CCN(CC)CC,inactive
4,COC(OC)c1ccccc1,inactive
5,CC(CC=O)CCCC(C)(C)O (stereo unspecified),inactive
6,CCCCCC(C)O (stereo unspecified),inactive
7,CC=Cc1ccc(OC)cc1,inactive
8,CCCO,inactive
9,CCCCCOC(=O)CC,inactive
10,CC(C)=CCCC(C)=CCOC(=O)C(C)C,inactive
11,CCCCCCC(=O)OCCCC,inactive
12,CC(C)CCN,inactive
13,c1ccc2ncccc2c1,inactive
14,C=C(C)C1CCC(C)C(O)C1 (stereo unspecified),inactive
15,CC1CCC(C(C)C)C(=O)C1 (stereo unspecified),inactive
16,CCCCCCCCCC=CC=O,inactive

# Biological target: T2, UniProt E9Q6Z7
# T2 sequence (whole entry): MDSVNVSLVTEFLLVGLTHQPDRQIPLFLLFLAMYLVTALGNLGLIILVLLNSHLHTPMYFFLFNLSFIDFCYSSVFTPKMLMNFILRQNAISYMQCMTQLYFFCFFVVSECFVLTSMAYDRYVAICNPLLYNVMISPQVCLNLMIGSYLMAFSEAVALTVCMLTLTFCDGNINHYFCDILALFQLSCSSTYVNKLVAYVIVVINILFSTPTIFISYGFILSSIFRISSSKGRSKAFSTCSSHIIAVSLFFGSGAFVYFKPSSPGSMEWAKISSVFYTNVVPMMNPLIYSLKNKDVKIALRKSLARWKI
# Conditions: stereoisomer not certain
# In short: as §1
row,SMILES,odorant receptor agonist call
1,C=C(CC)CCCC(C)(C)O,inactive
2,C=CC(C)=CCC=C(C)CCC=C(C)C,inactive
3,CC(=O)C=CC1=C(C)CCCC1(C)C,inactive
4,O=C(OCc1ccccc1)c1ccccc1O,inactive
5,CCc1ccccc1O,inactive
6,CC(C)=C1CCC(C)CC1=O (stereo unspecified),inactive
7,CC=CC(=O)C1=C(C)CCCC1(C)C,inactive
8,CNc1ccccc1C(=O)OC,inactive
9,C=CC(=C)CCC=C(C)C,inactive
10,CCCCCC(C=O)=Cc1ccccc1,inactive
11,OCC=Cc1ccccc1,inactive
12,CC(C)CS,inactive
13,C1CCOC1,inactive
14,Cc1ccc(OC(=O)C(C)C)cc1,inactive
15,OCCc1ccccc1,inactive
16,CC(=O)OCc1ccc2c(c1)OCO2,inactive
17,C=CC(=O)CCCCC,inactive

row,SMILES,odorant receptor agonist call
1,CCCCCCC=CC=O,inactive
2,O=C([O-])CCCCCCC(=O)[O-].[H+].[H+],inactive
3,CCN(CC)CC,inactive
4,COC(OC)c1ccccc1,inactive
5,CC(CC=O)CCCC(C)(C)O (stereo unspecified),inactive
6,CCCCCC(C)O (stereo unspecified),inactive
7,CC=Cc1ccc(OC)cc1,inactive
8,CCCO,inactive
9,CCCCCOC(=O)CC,inactive
10,CC(C)=CCCC(C)=CCOC(=O)C(C)C,inactive
11,CCCCCCC(=O)OCCCC,inactive
12,CC(C)CCN,inactive
13,c1ccc2ncccc2c1,inactive
14,C=C(C)C1CCC(C)C(O)C1 (stereo unspecified),inactive
15,CC1CCC(C(C)C)C(=O)C1 (stereo unspecified),inactive
16,CCCCCCCCCC=CC=O,inactive
